Active and inactive are the calls of the source.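 The calls were made as follows: active = a fitted dose response curve plus choline uptake above 120% of control at 33.3 µM; inactive = the rest.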
Target: High affinity choline transporter 1 (Homo sapiens) (UniProt Q9GZV3)
Assay: CHT activators enhancing choline uptake, dose response, orthogonal assay for CHT activator project, cell-based, 3H-choline uptake, radioactive, HEK293 CHT LV-AA (AID 651748)
Procedure, shortened: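 Material: CHT LV-AA-expressing HEK293 cells | Timing: 15 min pre-incubation plus 15 min uptake, 37 °C | Detection: Tritium scintillation counting | Control set: Buffer 100%, HC-3 0%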

High affinity choline transporter 1 (Homo sapiens), sequence (Q9GZV3 whole entry, looked up): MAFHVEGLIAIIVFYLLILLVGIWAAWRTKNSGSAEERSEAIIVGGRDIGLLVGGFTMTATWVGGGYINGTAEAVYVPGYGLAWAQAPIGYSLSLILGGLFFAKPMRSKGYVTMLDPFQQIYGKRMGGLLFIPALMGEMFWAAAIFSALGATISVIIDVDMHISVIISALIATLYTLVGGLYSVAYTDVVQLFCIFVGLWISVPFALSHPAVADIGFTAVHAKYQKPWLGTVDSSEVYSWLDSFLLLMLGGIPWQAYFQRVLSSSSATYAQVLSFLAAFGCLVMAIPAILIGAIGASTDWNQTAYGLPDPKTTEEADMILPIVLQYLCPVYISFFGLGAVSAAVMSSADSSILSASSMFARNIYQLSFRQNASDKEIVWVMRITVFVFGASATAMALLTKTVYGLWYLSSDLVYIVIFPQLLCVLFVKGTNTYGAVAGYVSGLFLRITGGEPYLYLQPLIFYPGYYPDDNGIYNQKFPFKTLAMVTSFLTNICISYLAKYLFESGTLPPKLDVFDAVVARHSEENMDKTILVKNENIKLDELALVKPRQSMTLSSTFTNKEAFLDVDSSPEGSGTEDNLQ

Cc1cccc(NCc2nc3ccccc3n2CCOc2ccccc2)c1
outcome: inactive

Fc1ccc(NCc2nc3ccccc3n2CCOc2ccccc2)cc1
outcome: inactive

O=C1N(Cc2cccc(Cl)c2)C[C@@H]2C[C@@H](c3cccn3-c3ccccn3)N3CCC[C@@]123
outcome: inactive

Cc1ccccc1NCc1nc2ccccc2n1CCOc1ccccc1
outcome: inactive

CCOc1ccc(NCc2nc3ccccc3n2CCOc2ccccc2)cc1
outcome: inactive

Brc1ccc(NCc2nc3ccccc3n2CCOc2ccccc2)cc1
outcome: inactive

COc1ccccc1NCc1nc2ccccc2n1CCOc1ccccc1
outcome: inactive

COc1ccc(NCc2nc3ccccc3n2CCOc2ccccc2Cl)cc1
outcome: inactive

Cc1ccc(NCc2nc3ccccc3n2CCOc2ccccc2)cc1
outcome: inactive

Clc1ccc(NCc2nc3ccccc3n2CCOc2ccccc2)cc1
outcome: inactive

c1ccc(NCc2nc3ccccc3n2CCOc2ccccc2)cc1
outcome: inactive

COc1ccc(NCc2nc3ccccc3n2CCOc2ccccc2)cc1
outcome: inactive

CC(C)CN1CCN(Cc2cccn2-c2ccc(Cl)cn2)CC1CCO (centres undefined)
outcome: inactive

O=C(c1cccc(C(F)(F)F)c1)C1CCCN(Cc2cccn2-c2ncccn2)C1 (centres undefined)
outcome: inactive
